# Results from ChEMBL document CHEMBL3407383, “Design, synthesis and biological profile of new inhibitors of multidrug resistance associated proteins carrying a polycyclic scaffold” (Eur J Med Chem, 2015).
# Activity calls are given as the source filed them. The rule behind the calls is not given here.
# Molecular target: T1, ATP-dependent translocase ABCB1 (Homo sapiens, UniProt P08183)
# Assay: Reversal of human MDR1-mediated drug efflux in mouse L5178 cells using rhodamine 123 as substrate assessed as fluorescence activity ratio at 4 uM incubated for 10 mins prior to substrate addition measured after 20 mins by FACScan flow cytometry relative to control
# Assay type: cell-based
# Details: l5178, 20 min
# T1 sequence (P08183 whole entry): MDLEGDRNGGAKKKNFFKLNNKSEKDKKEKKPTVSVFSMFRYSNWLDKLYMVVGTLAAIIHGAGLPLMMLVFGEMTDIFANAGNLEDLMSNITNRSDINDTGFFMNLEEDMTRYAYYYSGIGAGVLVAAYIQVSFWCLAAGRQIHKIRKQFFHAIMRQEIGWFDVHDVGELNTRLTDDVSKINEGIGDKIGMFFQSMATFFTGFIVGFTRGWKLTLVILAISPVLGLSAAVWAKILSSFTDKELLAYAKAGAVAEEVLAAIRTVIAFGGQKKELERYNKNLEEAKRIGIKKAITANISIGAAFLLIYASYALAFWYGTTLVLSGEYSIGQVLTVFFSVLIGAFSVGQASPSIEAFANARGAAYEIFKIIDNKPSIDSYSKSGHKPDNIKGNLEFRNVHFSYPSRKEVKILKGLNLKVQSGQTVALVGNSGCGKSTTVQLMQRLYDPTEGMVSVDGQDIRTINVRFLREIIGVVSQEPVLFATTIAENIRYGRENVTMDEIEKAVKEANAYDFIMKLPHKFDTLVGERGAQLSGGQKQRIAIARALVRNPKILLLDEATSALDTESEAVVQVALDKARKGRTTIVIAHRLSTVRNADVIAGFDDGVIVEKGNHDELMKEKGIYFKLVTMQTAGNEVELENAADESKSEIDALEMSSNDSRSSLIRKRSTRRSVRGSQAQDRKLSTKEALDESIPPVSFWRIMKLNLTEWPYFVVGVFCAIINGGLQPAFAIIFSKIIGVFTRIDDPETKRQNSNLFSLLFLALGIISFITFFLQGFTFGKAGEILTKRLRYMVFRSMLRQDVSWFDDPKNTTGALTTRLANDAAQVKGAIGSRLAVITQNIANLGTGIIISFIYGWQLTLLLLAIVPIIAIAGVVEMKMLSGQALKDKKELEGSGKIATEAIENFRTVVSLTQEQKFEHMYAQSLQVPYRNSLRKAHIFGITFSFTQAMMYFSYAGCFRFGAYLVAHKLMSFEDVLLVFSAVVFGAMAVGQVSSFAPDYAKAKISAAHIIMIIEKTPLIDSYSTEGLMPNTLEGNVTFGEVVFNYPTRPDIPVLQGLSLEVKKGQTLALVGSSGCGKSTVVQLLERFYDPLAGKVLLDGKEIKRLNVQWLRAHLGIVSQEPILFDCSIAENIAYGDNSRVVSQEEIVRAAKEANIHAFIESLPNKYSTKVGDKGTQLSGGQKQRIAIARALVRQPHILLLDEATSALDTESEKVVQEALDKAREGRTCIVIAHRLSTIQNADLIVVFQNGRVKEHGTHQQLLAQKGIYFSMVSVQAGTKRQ
row,Ratio,SMILES
1,6.39,O=C1[C@@H]2[C@H]3c4ccccc4[C@H](c4ccccc43)[C@@H]2C(=O)N1CC#CCN1CCC(n2c(=O)[nH]c3ccccc32)CC1
2,54.832,O=C1[C@@H]2[C@H]3c4ccccc4[C@H](c4ccccc43)[C@@H]2C(=O)N1CC#CCN1CCN(Cc2ccccc2)CC1

# Molecular target: T2, Multidrug resistance protein 1/Multidrug resistance associated protein 1 (Homo sapiens, UniProt P33527+P08183)
# Assay: Inhibition of MDR1/MRP1 overexpressed in doxorubicin-resistant human HL60R cells assessed as DXR accumulation at 0.4 uM incubated for 2 hrs prior to DXR challenge measured after 2 hrs by fluorescence assay relative to control
# Assay type: cell-based
# Details: not given
# Method in brief: (§1)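 HL60 and HL60R cells (2.5 × 10^5 cells/mL) preincubated 2 h with compound, then 2 h with 10 µM DXR. Washed twice in cold PBS, resuspended at 1 × 10^6 cells/mL. Anthracycline fluorescence read immediately by flow cytometry (excitation 488 nm, emission 600 nm, log scale). Mean ± SD, ≥3 independent experiments; one-way ANOVA versus HL60R.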
row,inhibition (INH),SMILES
1,Not Active,O=C1[C@@H]2[C@H]3c4ccccc4[C@H](c4ccccc43)[C@@H]2C(=O)N1CC#CCN1CCC(n2c(=O)[nH]c3ccccc32)CC1
2,Not Active,O=C1[C@@H]2[C@H]3c4ccccc4[C@H](c4ccccc43)[C@@H]2C(=O)N1CC#CCN1CCN(Cc2ccccc2)CC1

# Tested on: not listed separately
# Assay: Cytotoxicity against human HL60 cells assessed as effect on cell cycle at 10 uM
# Assay type: cell-based
# Details: hl-60, 10 µM
row,SMILES,Activity
1,O=C1[C@@H]2[C@H]3c4ccccc4[C@H](c4ccccc43)[C@@H]2C(=O)N1CC#CCN1CCC(n2c(=O)[nH]c3ccccc32)CC1,Non-toxic
2,O=C1[C@@H]2[C@H]3c4ccccc4[C@H](c4ccccc43)[C@@H]2C(=O)N1CC#CCN1CCN(Cc2ccccc2)CC1,Non-toxic

# Tested on: HL60R
# Assay: Potentiation of doxorubicin-induced cytotoxicity in human HL60R cells at 10 uM incubated for 2 hrs prior to doxorubicin challenge measured after 24 hrs by trypan blue staining-based haemocytometry
# Assay type: functional, cell-based
# Details: not given
# Method in brief: (§2)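 HL60R cells seeded at 1.5 × 10^5 cells/mL; after 24 h, exposed to compound (10 µM) for 2 h, then 10 µM DXR added. Viable cells counted by Trypan Blue exclusion in a Bürker haemocytometer at 24 and 48 h. Mean ± SD, at least three independent experiments.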
row,SMILES,Activity
1,O=C1[C@@H]2[C@H]3c4ccccc4[C@H](c4ccccc43)[C@@H]2C(=O)N1CC#CCN1CCC(n2c(=O)[nH]c3ccccc32)CC1,Active

# Molecular target: T1, ATP-dependent translocase ABCB1
# Assay: Reversal of human MDR1-mediated drug efflux in mouse L5178 cells using rhodamine 123 as substrate assessed as fluorescence activity ratio at 40 uM incubated for 10 mins prior to substrate addition measured after 20 mins by FACScan flow cytometry relative to control
# Assay type: cell-based
# Details: l5178, 20 min
row,Ratio,SMILES
1,44.6,O=C1[C@@H]2[C@H]3c4ccccc4[C@H](c4ccccc43)[C@@H]2C(=O)N1CC#CCN1CCC(n2c(=O)[nH]c3ccccc32)CC1
2,85.46,O=C1[C@@H]2[C@H]3c4ccccc4[C@H](c4ccccc43)[C@@H]2C(=O)N1CC#CCN1CCN(Cc2ccccc2)CC1

# Tested on: HL60R
# Assay: Potentiation of doxorubicin-induced cell cycle arrest in human HL60R cells assessed as accumulation at G2/M phase at 10 uM after 24 hrs by propidium iodide staining-based flow cytometry
# Assay type: functional
# Details: not given
# Method in brief: (§3)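 HL60R cells treated with compound plus 10 µM DXR for 24 and 48 h. Fixed in 70% ice-cold ethanol at -20 °C overnight, stained with PI 5 µg/mL plus DNase-free RNase A 10 µg/mL in PBS, 30 min at 37 °C in the dark. PI red fluorescence acquired on a linear scale at 600 nm by flow cytometry.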
row,SMILES,Activity
1,O=C1[C@@H]2[C@H]3c4ccccc4[C@H](c4ccccc43)[C@@H]2C(=O)N1CC#CCN1CCC(n2c(=O)[nH]c3ccccc32)CC1,Active

# Molecular target: T2, Multidrug resistance protein 1/Multidrug resistance associated protein 1
# Assay: Inhibition of MDR1/MRP1 overexpressed in doxorubicin-resistant human HL60R cells assessed as DXR accumulation at 10 uM incubated for 2 hrs prior to DXR challenge measured after 2 hrs by fluorescence assay relative to control
# Assay type: cell-based
# Details: not given
# Method in brief: as §1
row,inhibition (INH),SMILES
1,Not Active,O=C1[C@@H]2[C@H]3c4ccccc4[C@H](c4ccccc43)[C@@H]2C(=O)N1CC#CCN1CCC(n2c(=O)[nH]c3ccccc32)CC1
2,Active,O=C1[C@@H]2[C@H]3c4ccccc4[C@H](c4ccccc43)[C@@H]2C(=O)N1CC#CCN1CCN(Cc2ccccc2)CC1

# Tested on: not listed separately
# Assay: Cytotoxicity against human HL60R cells assessed as cell viability at 10 uM by MTT assay
# Assay type: cell-based
# Details: not given
row,SMILES,Activity
1,O=C1[C@@H]2[C@H]3c4ccccc4[C@H](c4ccccc43)[C@@H]2C(=O)N1CC#CCN1CCC(n2c(=O)[nH]c3ccccc32)CC1,Non-toxic
2,O=C1[C@@H]2[C@H]3c4ccccc4[C@H](c4ccccc43)[C@@H]2C(=O)N1CC#CCN1CCN(Cc2ccccc2)CC1,Non-toxic

# Tested on: not listed separately
# Assay: Cytotoxicity against human HL60 cells assessed as cell viability at 10 uM by MTT assay
# Assay type: cell-based
# Details: hl-60, 10 µM
row,SMILES,Activity
1,O=C1[C@@H]2[C@H]3c4ccccc4[C@H](c4ccccc43)[C@@H]2C(=O)N1CC#CCN1CCC(n2c(=O)[nH]c3ccccc32)CC1,Non-toxic
2,O=C1[C@@H]2[C@H]3c4ccccc4[C@H](c4ccccc43)[C@@H]2C(=O)N1CC#CCN1CCN(Cc2ccccc2)CC1,Non-toxic

# Tested on: HL60R
# Assay: Potentiation of doxorubicin-induced cytotoxicity in human HL60R cells at 10 uM incubated for 2 hrs prior to doxorubicin challenge measured after 24 to 48 hrs by trypan blue staining-based haemocytometry
# Assay type: functional, cell-based
# Details: not given
# Method in brief: as §2
row,SMILES,Activity
1,O=C1[C@@H]2[C@H]3c4ccccc4[C@H](c4ccccc43)[C@@H]2C(=O)N1CC#CCN1CCN(Cc2ccccc2)CC1,Active

# Molecular target: T1, ATP-dependent translocase ABCB1
# Assay: Reversal of human MDR1-mediated drug efflux in mouse L5178 cells using rhodamine 123 as substrate assessed as fluorescence activity ratio at 0.8 uM incubated for 10 mins prior to substrate addition measured after 20 mins by FACScan flow cytometry relative to control
# Assay type: cell-based
# Details: l5178, 20 min
# Method in brief: (§4)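 L5178 MDR1-transfected and parental mouse lymphoma cells at 2 × 10^6/mL in serum-free McCoy's 5A. Preincubated with compound (0.4–40 µM) for 10 min at room temperature, then rhodamine-123 (5.2 µM final) added for 20 min at 37 °C; washed twice, resuspended in PBS, read by flow cytometry. Verapamil as positive control. R = (MDR treated/MDR control)/(parental treated/parental control).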
row,Ratio,SMILES
1,7.76,O=C1[C@@H]2[C@H]3c4ccccc4[C@H](c4ccccc43)[C@@H]2C(=O)N1CC#CCN1CCN(Cc2ccccc2)CC1

# Molecular target: T2, Multidrug resistance protein 1/Multidrug resistance associated protein 1
# Assay: Activity at human MDR1/MRP1 overexpressed in doxorubicin-resistant human HL60R cells assessed as ATP consumption at 10 uM after 2 hrs by luminescence assay (reference value: 6350 +/- 303 RLU)
# Assay type: cell-based
# Details: not given
# Method in brief: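 HL60R cells at 2.5 × 10^5 cells/mL exposed to 10 µM compound (DMSO solution) for 2 h at 37 °C, 5% CO2; washed twice in cold PBS, resuspended at 1 × 10^6 cells/mL. 1 × 10^5 cells lysed in swab by 20 s agitation; ATP read by luciferase/d-luciferin bioluminescence on a luminometer.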
row,RLU,SMILES
1,4363,O=C1[C@@H]2[C@H]3c4ccccc4[C@H](c4ccccc43)[C@@H]2C(=O)N1CC#CCN1CCC(n2c(=O)[nH]c3ccccc32)CC1
2,3957,O=C1[C@@H]2[C@H]3c4ccccc4[C@H](c4ccccc43)[C@@H]2C(=O)N1CC#CCN1CCN(Cc2ccccc2)CC1

# Tested on: HL60R
# Assay: Potentiation of doxorubicin-induced cell cycle arrest in human HL60R cells assessed as accumulation at G0/G1 phase at 10 uM after 24 hrs by propidium iodide staining-based flow cytometry
# Assay type: functional
# Details: not given
# Method in brief: as §3
row,SMILES,Activity
1,O=C1[C@@H]2[C@H]3c4ccccc4[C@H](c4ccccc43)[C@@H]2C(=O)N1CC#CCN1CCN(Cc2ccccc2)CC1,Active

# Molecular target: T1, ATP-dependent translocase ABCB1
# Assay: Reversal of human MDR1-mediated drug efflux in mouse L5178 cells using rhodamine 123 as substrate at 40 uM incubated for 10 mins prior to substrate addition by FACScan flow cytometry relative to verapamil
# Assay type: cell-based
# Details: l5178, 10 min
# Method in brief: as §4
row,Ratio,SMILES
1,15,O=C1[C@@H]2[C@H]3c4ccccc4[C@H](c4ccccc43)[C@@H]2C(=O)N1CC#CCN1CCN(Cc2ccccc2)CC1

# Molecular target: T1, ATP-dependent translocase ABCB1
# Assay: Reversal of human MDR1-mediated drug efflux in mouse L5178 cells using rhodamine 123 as substrate assessed as fluorescence activity ratio at 0.4 uM incubated for 10 mins prior to substrate addition measured after 20 mins by FACScan flow cytometry relative to control
# Assay type: cell-based
# Details: l5178, 20 min
# Method in brief: as §4
row,Ratio,SMILES
1,2.62,O=C1[C@@H]2[C@H]3c4ccccc4[C@H](c4ccccc43)[C@@H]2C(=O)N1CC#CCN1CCN(Cc2ccccc2)CC1

# Tested on: not listed separately
# Assay: Cytotoxicity against human HL60R cells assessed as effect on cell cycle at 10 uM
# Assay type: cell-based
# Details: not given
row,SMILES,Activity
1,O=C1[C@@H]2[C@H]3c4ccccc4[C@H](c4ccccc43)[C@@H]2C(=O)N1CC#CCN1CCC(n2c(=O)[nH]c3ccccc32)CC1,Non-toxic
2,O=C1[C@@H]2[C@H]3c4ccccc4[C@H](c4ccccc43)[C@@H]2C(=O)N1CC#CCN1CCN(Cc2ccccc2)CC1,Non-toxic

# Tested on: not listed separately
# Assay: Lipophilicity, log P of the compound
# Assay type: physicochemical
# Details: octanol/water
row,logP,SMILES
1,2.54,O=C1[C@@H]2[C@H]3c4ccccc4[C@H](c4ccccc43)[C@@H]2C(=O)N1CC#CCN1CCC(n2c(=O)[nH]c3ccccc32)CC1
2,2.54,O=C1[C@@H]2[C@H]3c4ccccc4[C@H](c4ccccc43)[C@@H]2C(=O)N1CC#CCN1CCN(Cc2ccccc2)CC1
